PMC7881813 (The Indian Journal of Medical Research, 2020)
pIC50: −log10 of the molar value.

Experiments:
EAC-bearing mice [1] = experiment: Haematological parameters of EAC-bearing mice; type: in vivo, mouse; conditions: for Effect on haematological counts (in words): respective IC50 dosage; for Hb / Platelets / RBC / WBC: treatment at IC50 dose, mean±SD n=6
Summary of the method: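 Female Swiss albino mice (7–8 wk) inoculated intraperitoneally with 1×10⁶ EAC cells on day 0, then treated on days 1–10. After 4 h fasting, heparinised cardiac blood collected. Haemoglobin by Sahli's method; RBC, WBC and platelets on an automated haematology analyser. Mean±SD, six mice per group.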

EAC-bearing mice [2] = experiment: Survivability study; type: in vivo, mouse; conditions: respective IC50 dosages, n=10
Summary of the method: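 EAC-bearing mice (1×10⁶ cells intraperitoneally), ten per group, treated beginning 24 h after inoculation. Survival days recorded. ILS% = (T−C)/C×100, with T the survival days of treated mice and C those of untreated mice. Kaplan–Meier survival analysis.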

MDA-MB-231 cells [3] = experiment: MTT assay for IC50 determination, MDA-MB-231; type: cell-based; conditions: Homo sapiens, MDA-MB-231, read-out: IC50 for MDA-MB-231
MCF-7 cells [4] = experiment: MTT assay for IC50 determination, MCF-7; type: cell-based; conditions: Homo sapiens, MCF7, read-out: IC50 for MCF-7
EAC cells = experiment: In vivo IC50 determination in EAC cells by trypan blue dye exclusion; conditions: Mus musculus, 24 h, read-out: IC50 (50 per cent lethality of EAC cells) in vivo
EAC-bearing mice [5] = experiment: Hepatotoxicity and kidney toxicity parameters of EAC-bearing mice; type: in vivo, mouse; conditions: treatment at IC50 dosage; for ALP / ALT / AST / Creatinine / Urea: EAC-bearing mice, mean±SD n=6
normal fibroblast = experiment: Intracellular ROS generation; type: cell-based, mouse; conditions: treatment with 50 μM
[6] = system: liver cytosol of EAC-bearing mice; experiment: Antioxidative enzymes and LPO in liver cytosol of EAC-bearing mice; type: in vivo, mouse
Summary of the method: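 Liver from female Swiss albino mice bearing intraperitoneal EAC. After 15 days of treatment: GST in liver cytosol, rise in A340 with CDNB substrate, as CDNB-GSH conjugate formed per min per mg protein. GPx in post-mitochondrial fraction, fall in A340 after H₂O₂ addition, as nmol NADPH used per min per mg protein. Mean±SD, six per group.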

Bax:Bcl-2 = experiment: Western blot Bax:Bcl-2 ratio; type: cell-based; conditions: EAC, MCF-7 and MDA-MB-231 cells, XD-treated vs control
Summary of the method: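 Whole-cell extracts prepared from control and XD-treated EAC, MCF-7 and MDA-MB-231 cells. Bax and Bcl-2 immunoblotted and the Bax:Bcl-2 ratio calculated. EAC cells came from mice dosed on days 1–10 after intraperitoneal tumour inoculation. Repeated at least three times, mean±SD.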

MCF-7 cells [7] = experiment: Comet assay, MCF-7 cells; type: cell-based, human; conditions: MCF-7, XD 1 μM
Summary of the method: (§1)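 Alkaline comet assay, about 10⁴ cells/slide in 1% low-melt agarose over normal agarose, capped with 0.5% low-melt agarose. Lysis overnight at 4°C (2.5 M NaCl, 100 mM Na₂-EDTA, 10 mM Tris, 1% Triton X-100, 10% DMSO, pH 10.0). Electrophoresis at pH 13.1, 30 min, 300 mA, 20 V. Tris neutralisation, ethidium bromide staining. Per cent damaged cells among 150–200 scored per slide.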

normal murine fibroblast = experiment: MTT cytotoxicity on normal mouse fibroblast; type: cell-based; conditions: xanthones up to highest concentration, cisplatin at 20 μM, XD at 1 and 5 μM
[8] = system: normal cells (fibroblast); experiment: Comet assay, normal fibroblast; type: cell-based, mouse; conditions: highest dose of 40 μM
Summary of the method: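 Mouse fibroblasts treated with XD 24 h after seeding and harvested 48 h later. Alkaline comet assay: cells in low-melt agarose layers, overnight lysis at 4°C at pH 10.0, electrophoresis at pH 13.1 for 30 min (300 mA, 20 V), neutralisation, ethidium bromide stain. Fluorescence microscopy; damaged-cell per cent and tail length from 150–200 cells per slide.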

[9] = system: EAC, MCF-7 and MDA-MB-231 cells; experiment: TUNEL assay; type: cell-based; conditions: in vivo and in vitro models, vs control
Summary of the method: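 EAC cells recovered from the peritoneum of mice after 10 days of XD dosing, PBS-washed, smeared and fixed in 4% paraformaldehyde. MCF-7 and MDA-MB-231 cells grown on coverslips and fixed in paraformaldehyde. Fluorescein in situ cell-death (TUNEL) kit used per manufacturer; positive cells imaged by fluorescence microscopy at ×20.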

normal mice = experiment: Chronic toxicity study with therapeutic dosage of XD; type: in vivo, mouse; conditions: 8 μM, oral, 40 days, data not shown
Summary of the method: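 Normal mice dosed orally with XD for 40 days; controls got 0.9% saline. After 4 h fasting, blood drawn by cardiac puncture, clotted, spun at 2000×g for 15 min, serum held at −20°C. ALT, ALP, urea and creatinine measured on an automated clinical chemistry analyser.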

[10] = system: EAC, MCF-7 and MDA-MB-231 cells; experiment: DNA fragmentation assay; type: cell-based; conditions: XD at respective IC50 dosage (8.1, 1 and 5 μM)
[11] = system: EAC, MCF-7 and MDA-MB-231 cells; experiment: Intracellular ROS generation; type: cell-based; conditions: XD at respective IC50 (8.1, 1 and 5 μM), in vivo and in vitro, vs untreated
[12] = system: EAC, MCF-7 and MDA-MB-231 cells; experiment: Cell cycle phase distribution by flow cytometry; type: cell-based; conditions: 10 days of treatment in vivo and 48 h in vitro, vs control
Summary of the method: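 EAC cells taken from mice 10 days after daily XD dosing (days 1–10 after intraperitoneal inoculation with 1×10⁶ cells), PBS-washed and haemocytometer-counted. […] Cell-cycle distribution, including SubG0, by flow cytometry. Repeated at least three times.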

MDA-MB-231 cells [13] = experiment: Comet assay, MDA-MB-231 cells; type: cell-based, human; conditions: MDA-MB-231, XD 5 μM
Summary of the method: as §1

[14] = EAC-bearing mice, XD-treated 8.1 µM

N.N.[Cl][Pt][Cl] [Cisplatin, reference compound]
Effect on haematological counts (in words) (EAC-bearing mice [1]): lowering of RBC, Hb and platelets | Hb (EAC-bearing mice [1]): 2.1 ± 0.4 g/dL | Platelets (EAC-bearing mice [1]): 200±2 10^3/µl | RBC (EAC-bearing mice [1]): 2.7±0.6 10^6/µl | WBC (EAC-bearing mice [1]): 35.8±0.8 10^3/µl | Increase in life span of tumour-bearing mice (ILS%) (EAC-bearing mice [2]): 36.36%

COc1cc(O)c2c(=O)c3c(OC)c(OC)ccc3oc2c1 [XA, 1-hydroxy-3,7,8-trimethoxyxanthone]
pIC50 (MDA-MB-231 cells [3]): 4.30 | pIC50 (MCF-7 cells [4]): 4.52 | pIC50 (EAC cells): 4.31 | ALP (EAC-bearing mice [5]): 103±3 IU/l | ALT (EAC-bearing mice [5]): 91±3 IU/l | AST (EAC-bearing mice [5]): 350±1 IU/l | Creatinine (EAC-bearing mice [5]): 1.7 ± 0.09 mg/dL | Urea (EAC-bearing mice [5]): 71 ± 8 mg/dL | Hb (EAC-bearing mice [1]): 7.5 ± 0.8 g/dL | Platelets (EAC-bearing mice [1]): 456±3 10^3/µl | RBC (EAC-bearing mice [1]): 4.15±0.4 10^6/µl | WBC (EAC-bearing mice [1]): 30.8±0.6 10^3/µl | Increase in life span of tumour-bearing mice (ILS%) (EAC-bearing mice [2]): 45%

COc1cc(O)c2c(=O)c3c(O)ccc(OC)c3oc2c1 [XB, 1,8-dihydroxy-3,5-dimethoxyxanthone]
pIC50 (MDA-MB-231 cells [3]): 4.52 | pIC50 (MCF-7 cells [4]): 4.60 | pIC50 (EAC cells): 4.31 | ALP (EAC-bearing mice [5]): 160±5 IU/l | ALT (EAC-bearing mice [5]): 93±4 IU/l | AST (EAC-bearing mice [5]): 335±8 IU/l | Creatinine (EAC-bearing mice [5]): 1.1 ± 0.09 mg/dL | Urea (EAC-bearing mice [5]): 67 ± 8 mg/dL | Hb (EAC-bearing mice [1]): 7.4 ± 0.5 g/dL | Platelets (EAC-bearing mice [1]): 596±4 10^3/µl | RBC (EAC-bearing mice [1]): 4.75±0.3 10^6/µl | WBC (EAC-bearing mice [1]): 24.6±0.6 10^3/µl | Increase in life span of tumour-bearing mice (ILS%) (EAC-bearing mice [2]): 63%

COc1cc(O)c2c(=O)c3c(OC)ccc(OC)c3oc2c1 [XC, 1-hydroxy-3,5,8-trimethoxyxanthone]
pIC50 (MDA-MB-231 cells [3]): 4.60 | pIC50 (MCF-7 cells [4]): 5.10 | pIC50 (EAC cells): 4.49 | ALP (EAC-bearing mice [5]): 106±2 IU/l | ALT (EAC-bearing mice [5]): 85±5 IU/l | AST (EAC-bearing mice [5]): 355±9 IU/l | Creatinine (EAC-bearing mice [5]): 1.2 ± 0.09 mg/dL | Urea (EAC-bearing mice [5]): 79 ± 8 mg/dL | Hb (EAC-bearing mice [1]): 7.9 ± 0.9 g/dL | Platelets (EAC-bearing mice [1]): 441±2 10^3/µl | RBC (EAC-bearing mice [1]): 5.75±0.2 10^6/µl | WBC (EAC-bearing mice [1]): 27.2±0.8 10^3/µl | Increase in life span of tumour-bearing mice (ILS%) (EAC-bearing mice [2]): 81%

COc1cc(O)c2c(=O)c3c(O)ccc(O)c3oc2c1 [XD, 1,5,8-trihydroxy-3-methoxyxanthone]
ROS generation in normal fibroblast (normal fibroblast): augmentation of ROS generation was not seen | CAT ([6]; Drug control group): 0.4±0.06 units/mg | GPx ([6]; Drug control group): 8.28 ± 0.6 nmol/mg | GSH ([6]; Drug control group): 2.6 ± 0.3 nmol/mg | GST ([6]; Drug control group): 8 ± 0.6 nmol/mg | LPO ([6]; Drug control group): 1.6 ± 0.09 mol/mg | SOD ([6]; Drug control group): 17±6 units/mg | GPx [6, 14]: 9.9 ± 2 nmol/mg | GSH [6, 14]: 5.72 ± 1 nmol/mg | GST [6, 14]: 15 ± 5 nmol/mg | LPO [6, 14]: 1.8 ± 0.09 mol/mg | SOD [6, 14]: 35±0.8 units/mg | intracellular Bax:Bcl-2 ratio (Bax:Bcl-2): significant (P<0.001) augmentation | per cent of damaged cells (comet assay) (MCF-7 cells [7]): 65 per cent | pIC50 (MDA-MB-231 cells [3]): 5.30 | pIC50 (MCF-7 cells [4]): 6.00 | pIC50 (EAC cells): 5.09 | ALP (EAC-bearing mice [5]): 57.2±2 IU/l | ALT (EAC-bearing mice [5]): 79±2 IU/l | AST (EAC-bearing mice [5]): 205±5 IU/l | Creatinine (EAC-bearing mice [5]): 0.7 ± 0.09 mg/dL | Urea (EAC-bearing mice [5]): 41 ± 8 mg/dL | Liver and kidney toxicity parameters in tumour-bearing mice (EAC-bearing mice [5]; compared to normal mice): almost back to normal | Effect on normal murine fibroblast (normal murine fibroblast): without affecting the normal cells | DNA damage in normal cells (comet assay) [8]: no DNA damage was seen in normal cells | Apoptosis by TUNEL assay [9]: significant apoptosis | Chronic toxicity (liver and kidney toxicity parameters) (normal mice): did not show any toxicity | DNA fragmentation [10]: smearing pattern | ROS level [11]: significantly (P<0.001) increased | SubG0 population [12]: significantly (P<0.001) increase | Effect on haematological counts (in words) (EAC-bearing mice [1]): lower WBC and platelet counts back to normal level | Hb (EAC-bearing mice [1]): 10 ± 2 g/dL | Platelets (EAC-bearing mice [1]): 341±8 10^3/µl | RBC (EAC-bearing mice [1]): 5.05±0.5 10^6/µl | WBC (EAC-bearing mice [1]): 17.2±0.2 10^3/µl | per cent of damaged cells (comet assay) (MDA-MB-231 cells [13]): 67 per cent | Increase in life span of tumour-bearing mice (ILS%) (EAC-bearing mice [2]): 140%
